Measured values taken from paper PMC7883397 (Cancer treatment and research communications, 2020).

How the values were obtained:
G361 melanoma cells = test: G361 melanoma cell proliferation; format: cell-based; conditions: Homo sapiens, G-361, read-out: IC50, inhibition of G361 cell proliferation
UACC-62-R cells = test: PLX4720-resistant UACC-62-R melanoma cell proliferation; format: cell-based, human
Procedure, shortened: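 The PLX4720-resistant UACC-62-R line was derived by sustained culture in low-dose PLX4720. It was maintained in 20 μM PLX4720, with medium replenished twice weekly. Proliferation was tracked as IncuCyte confluence and IC50 was derived for resistant and wild-type cells.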

SMILES	IC50 (G361 melanoma cells)	IC50 (UACC-62-R cells; Homo sapiens, read-out: IC50, inhibition of UACC-62-R cell proliferation)	resistance of UACC-62-R relative to UACC-62-WT cells (UACC-62-R cells; proliferation in presence of PLX4720)
C=CCc1ccc(O)c(-c2cc(CC=C)ccc2O)c1 [MGN, magnolol]	38 µM		
CCCS(=O)(=O)Nc1ccc(F)c(C(=O)c2c[nH]c3ncc(Cl)cc23)c1F [PLX4720]		26.2 µM	approximately six times more resistant
